Reference: ChEMBL document CHEMBL3243985, “Synthesis of two metabolites of (+)-propoxyphene” (J Med Chem, 1977)
Calls of active or inactive are those of the source. No cut-off for these calls is given here.

How the values were obtained:
Mus musculus [1] = assay: Analgesic activity in sc dosed mouse assessed as peak inhibition of acetic acid-induced writhing measured at 5 to 15 mins; format: functional, organism-based
Mus musculus [2] = assay: Analgesic activity in sc dosed mouse assessed as inhibition of acetic acid-induced writhing measured at 30 to 60 mins; format: functional, organism-based
Mus musculus [3] = assay: Analgesic activity in sc dosed mouse assessed as inhibition of acetic acid-induced writhing; format: functional
In short: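 Test agents were given to mice by subcutaneous injection, and doses were expressed in mg/kg. The ED50 was derived from the dose-response data and reported with 95% confidence limits.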

Mus musculus [4] = assay: Analgesic activity in sc dosed mouse assessed as inhibition of acetic acid-induced writhing in presence of 10 mg/kg naloxone; format: functional, organism-based; design: dose 10 mg/kg; conditions: at 10 mg/kg
Mus musculus [5] = species: Mus musculus; assay: Toxicity in mouse assessed as scratching at injection site at 1 mg/ml; format: organism-based; conditions: in vivo
Mus musculus [6] = assay: Analgesic activity in mouse assessed as inhibition of acetic acid-induced writhing at 100 mg/kg, sc; format: functional, organism-based; design: dose 100 mg/kg

For `CCC(=O)O[C@](Cc1ccccc1)(c1ccccc1)[C@H](C)CN`, the inhibition (Mus musculus [1]) was “Active”, the inhibition (Mus musculus [2]) was “Active” and the ED50 (Mus musculus [3]) was 25 mg/kg. The inhibition (Mus musculus [4]) was “inactive” and the Activity (Mus musculus [5]) was “Toxic”.

`CCC1=NCC(C)C(Cc2ccccc2)(c2ccccc2)O1` (racemic) was tested, and the inhibition (Mus musculus [6]) was “inactive”.

`CCC(=O)O[C@](Cc1ccccc1)(c1ccccc1)[C@H](C)CN(C)C` [PROPOXYPHENE] was tested, and the ED50 (Mus musculus [3]) was 6.9 mg/kg.

For `CCC(=O)OC(Cc1ccccc1)(c1ccccc1)C(C)CN.Cl` (racemic), the inhibition (Mus musculus [1]) was “Active”, the inhibition (Mus musculus [2]) was “Active” and the ED50 (Mus musculus [3]) was 51 mg/kg. The inhibition (Mus musculus [4]) was “inactive” and the Activity (Mus musculus [5]) was “Toxic”.
